A word on the GI50: it is the concentration that inhibits growth by half. Read a high GI50 as lower sensitivity of the cells. The term logP denotes a log measure of how a compound divides between an organic and an aqueous phase. Low readings indicate lower lipophilicity, high ones higher lipophilicity.

The results in this text go back to ChEMBL document CHEMBL2380295, “Structure-activity studies on the side chain of a simplified analog of aplysiatoxin (aplog-1) with anti-proliferative activity” (Bioorg Med Chem, 2013).

The test system of one data set is MKN-45. The data set can be described thus: Growth inhibition of human MKN45 cells after 48 hrs by sulforhodamine B assay. The data set is classed as functional. The conditions noted are these: MKN-45, 48 h. The gist of the method: (§1)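 Yamori 39-line human cancer panel, NCI method with modifications. Cells plated in RPMI 1640 plus 5% FBS, attached overnight, then exposed 48 h to compound at 10^-8, 10^-7, 10^-6, 10^-5 and 10^-4 M. Sulforhodamine B staining read at 525 nm; % growth = 100[(T−T0)/(C−T0)] from duplicate-point averages, with T0 the time-zero absorbance. GI50 is the concentration giving 50.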
In general terms: The SRB assay estimates cell density from bound dye.
In turn, `CC(=O)Nc1ccc(O)cc1CCCC[C@@H]1C[C@@H]2C[C@@]3(O[C@H](CCC3(C)C)CC(=O)O[C@@H](CO)CC(=O)O2)O1` showed a 50% growth inhibitory concentration (GI50) greater than 100 µM.

Another data set deals with MKN-74. The data set can be described thus: Growth inhibition of human MKN74 cells after 48 hrs by sulforhodamine B assay. To be noted: MKN-74, 48 h. The data set is classed as functional. The method, boiled down: as §1
As to `CC(=O)Nc1ccc(O)cc1CCCC[C@@H]1C[C@@H]2C[C@@]3(O[C@H](CCC3(C)C)CC(=O)O[C@@H](CO)CC(=O)O2)O1`, growth was halved (GI50) at 70.8 µM.

For another data set, the system named is HCT-116. Description: Growth inhibition of human HCT116 cells after 48 hrs by sulforhodamine B assay. The data set is classed as functional. The conditions noted are these: HCT-116, 48 h. The method, boiled down:
as §1
In turn, `CC(=O)Nc1ccc(O)cc1CCCC[C@@H]1C[C@@H]2C[C@@]3(O[C@H](CCC3(C)C)CC(=O)O[C@@H](CO)CC(=O)O2)O1` gave a GI50 greater than 100 µM.

Test system in the next data set: not listed separately
Description: Growth inhibition of human HCC2998 cells after 48 hrs by sulforhodamine B assay. The data set is classed as functional. The conditions noted are these: HCC 2998, 48 h. The gist of the method:
as §1
In the case of `CC(=O)Nc1ccc(O)cc1CCCC[C@@H]1C[C@@H]2C[C@@]3(O[C@H](CCC3(C)C)CC(=O)O[C@@H](CO)CC(=O)O2)O1`, the 50% growth inhibitory concentration (GI50) is 72.4 µM.

The next data set deals with KM12. Description: Growth inhibition of human KM12 cells after 48 hrs by sulforhodamine B assay. The conditions noted are these: KM12, 48 h. In kind it is functional. The method, boiled down:
as §1
`CC(=O)Nc1ccc(O)cc1CCCC[C@@H]1C[C@@H]2C[C@@]3(O[C@H](CCC3(C)C)CC(=O)O[C@@H](CO)CC(=O)O2)O1` had a GI50 greater than 100 µM.

A further data set deals with SF-295. Description: Growth inhibition of human SF295 cells after 48 hrs by sulforhodamine B assay. The data set is classed as functional. The conditions noted are these: SF-295, 48 h. The method, boiled down: as §1
For the compound `CC(=O)Nc1ccc(O)cc1CCCC[C@@H]1C[C@@H]2C[C@@]3(O[C@H](CCC3(C)C)CC(=O)O[C@@H](CO)CC(=O)O2)O1`, the concentration for 50% growth inhibition (GI50) was 60.3 µM.

Another data set relates to SNB-75. Description: Growth inhibition of human SNB75 cells after 48 hrs by sulforhodamine B assay. In kind it is functional. The conditions noted are these: SNB-75, 48 h. The method, boiled down:
as §1
`CC(=O)Nc1ccc(O)cc1CCCC[C@@H]1C[C@@H]2C[C@@]3(O[C@H](CCC3(C)C)CC(=O)O[C@@H](CO)CC(=O)O2)O1` gave a concentration for 50% growth inhibition (GI50) greater than 100 µM.

Another data set relates to NCI-H522. The data set can be described thus: Growth inhibition of human NCI-H522 cells after 48 hrs by sulforhodamine B assay. In kind it is functional. To be noted: NCI-H522, 48 h. The gist of the method: as §1
Compound `CC(=O)Nc1ccc(O)cc1CCCC[C@@H]1C[C@@H]2C[C@@]3(O[C@H](CCC3(C)C)CC(=O)O[C@@H](CO)CC(=O)O2)O1` showed a GI50 greater than 100 µM.

In another data set the test system is OVCAR-8. The data set can be described thus: Growth inhibition of human OVCAR8 cells after 48 hrs by sulforhodamine B assay. The data set is classed as functional. The conditions noted are these: OVCAR-8, 48 h. The gist of the method:
as §1
`CC(=O)Nc1ccc(O)cc1CCCC[C@@H]1C[C@@H]2C[C@@]3(O[C@H](CCC3(C)C)CC(=O)O[C@@H](CO)CC(=O)O2)O1`: the 50% growth inhibitory concentration (GI50) was greater than 100 µM.

In the next data set the test system is OVCAR-5. Description: Growth inhibition of human OVCAR5 cells after 48 hrs by sulforhodamine B assay. To be noted: OVCAR-5, 48 h. In kind it is functional. The method, boiled down:
as §1
With `CC(=O)Nc1ccc(O)cc1CCCC[C@@H]1C[C@@H]2C[C@@]3(O[C@H](CCC3(C)C)CC(=O)O[C@@H](CO)CC(=O)O2)O1`, the concentration for 50% growth inhibition (GI50) was greater than 100 µM.

For a further data set, the system named is SF-268. The data set can be described thus: Growth inhibition of human SF268 cells after 48 hrs by sulforhodamine B assay. The data set is classed as functional. The conditions noted are these: SF-268, 48 h. The gist of the method: as §1
On to `CC(=O)Nc1ccc(O)cc1CCCC[C@@H]1C[C@@H]2C[C@@]3(O[C@H](CCC3(C)C)CC(=O)O[C@@H](CO)CC(=O)O2)O1`, for which the GI50 is greater than 100 µM.

The subject of the next data set is MKN-28. The data set can be described thus: Growth inhibition of human MKN28 cells after 48 hrs by sulforhodamine B assay. The data set is classed as functional. The conditions noted are these: MKN-28, 48 h. The method, boiled down: as §1
As for `CC(=O)Nc1ccc(O)cc1CCCC[C@@H]1C[C@@H]2C[C@@]3(O[C@H](CCC3(C)C)CC(=O)O[C@@H](CO)CC(=O)O2)O1`, the GI50 was 87.1 µM.

The next data set relates to DMS-273. Description: Growth inhibition of human DMS273 cells after 48 hrs by sulforhodamine B assay. In kind it is functional. To be noted: DMS-273, 48 h. The method, boiled down:
as §1
Compound `CC(=O)Nc1ccc(O)cc1CCCC[C@@H]1C[C@@H]2C[C@@]3(O[C@H](CCC3(C)C)CC(=O)O[C@@H](CO)CC(=O)O2)O1` had a GI50 of 43.7 µM.

The next data set relates to SF-539. Description: Growth inhibition of human SF539 cells after 48 hrs by sulforhodamine B assay. In kind it is functional. The conditions noted are these: SF-539, 48 h. The method, boiled down: as §1
Compound `CC(=O)Nc1ccc(O)cc1CCCC[C@@H]1C[C@@H]2C[C@@]3(O[C@H](CCC3(C)C)CC(=O)O[C@@H](CO)CC(=O)O2)O1` gave a GI50 greater than 100 µM.

A further data set concerns Human gammaherpesvirus 4. Description: Induction of EBV-early antigen expressed in human Raji cells at 10^-6 M after 48 hrs by immunofluorescence assay relative to control. The data set is classed as organism-based. The conditions noted are these: human gammaherpesvirus 4, raji, 1 µM. The gist of the method:
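Raji B-lymphoblastoid cells (5 × 10^5/mL) in RPMI 1640 with 10% FBS, with 4 mM sodium n-butyrate as synergist and test compound at 10^-7 or 10^-6 M (final DMSO 0.4%). Incubated 48 h at 37 °C under 5% CO2. Smears were stained by indirect immunofluorescence using NPC patient serum and FITC anti-human IgG. At least 500 cells counted; % EA-positive recorded; n = 3, SEM.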
Compound `CC(=O)Nc1ccc(O)cc1CCCC[C@@H]1C[C@@H]2C[C@@]3(O[C@H](CCC3(C)C)CC(=O)O[C@@H](CO)CC(=O)O2)O1` registered an Activity of 2.1%.

The next data set has as its system SK-OV-3. Description: Growth inhibition of human SKOV3 cells after 48 hrs by sulforhodamine B assay. In kind it is functional. To be noted: SK-OV-3, 48 h. The gist of the method: as §1
The compound `CC(=O)Nc1ccc(O)cc1CCCC[C@@H]1C[C@@H]2C[C@@]3(O[C@H](CCC3(C)C)CC(=O)O[C@@H](CO)CC(=O)O2)O1` gave a 50% growth inhibitory concentration (GI50) greater than 100 µM.

Test system in another data set: not listed separately
Description: Growth inhibition of human HBC5 cells after 48 hrs by sulforhodamine B assay. In kind it is functional. The conditions noted are these: HBC5, 48 h. The method, boiled down: as §1
On to `CC(=O)Nc1ccc(O)cc1CCCC[C@@H]1C[C@@H]2C[C@@]3(O[C@H](CCC3(C)C)CC(=O)O[C@@H](CO)CC(=O)O2)O1`, for which the concentration for 50% growth inhibition (GI50) was greater than 100 µM.

The subject of a further data set is NCI-H226. The data set can be described thus: Growth inhibition of human NCI-H226 cells after 48 hrs by sulforhodamine B assay. In kind it is functional. The conditions noted are these: NCI-H226, 48 h. The gist of the method:
as §1
`CC(=O)Nc1ccc(O)cc1CCCC[C@@H]1C[C@@H]2C[C@@]3(O[C@H](CCC3(C)C)CC(=O)O[C@@H](CO)CC(=O)O2)O1` gave a concentration for 50% growth inhibition (GI50) of 53.7 µM.

The test system of the next data set is MDA-MB-231. Description: Growth inhibition of human MDA-MB-231 cells after 48 hrs by sulforhodamine B assay. In kind it is functional. To be noted: MDA-MB-231, 48 h. The gist of the method:
as §1
The compound `CC(=O)Nc1ccc(O)cc1CCCC[C@@H]1C[C@@H]2C[C@@]3(O[C@H](CCC3(C)C)CC(=O)O[C@@H](CO)CC(=O)O2)O1` showed a GI50 greater than 100 µM.

The next data set concerns ACHN. The data set can be described thus: Growth inhibition of human ACHN cells after 48 hrs by sulforhodamine B assay. The data set is classed as functional.
Details: not given
The method, boiled down:
as §1
In the case of `CC(=O)Nc1ccc(O)cc1CCCC[C@@H]1C[C@@H]2C[C@@]3(O[C@H](CCC3(C)C)CC(=O)O[C@@H](CO)CC(=O)O2)O1`, the GI50 is greater than 100 µM.

A further data set concerns MKN-7. The data set can be described thus: Growth inhibition of human MKN7 cells after 48 hrs by sulforhodamine B assay. The data set is classed as functional. To be noted: MKN-7, 48 h. The method, boiled down:
as §1
With `CC(=O)Nc1ccc(O)cc1CCCC[C@@H]1C[C@@H]2C[C@@]3(O[C@H](CCC3(C)C)CC(=O)O[C@@H](CO)CC(=O)O2)O1`, the GI50 is greater than 100 µM.

Test system in a further data set: not listed separately
The data set can be described thus: Octanol-water partition coefficient, log P of the compound by HPLC analysis.
Details: not given
In kind it is physicochemical. The gist of the method: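 log P was estimated from HPLC retention, with column dead time measured using unretained formamide.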
Take `CC(=O)Nc1ccc(O)cc1CCCC[C@@H]1C[C@@H]2C[C@@]3(O[C@H](CCC3(C)C)CC(=O)O[C@@H](CO)CC(=O)O2)O1`: the logP came out at 2.3.

Test system in another data set: not listed separately
The data set can be described thus: Cytotoxicity against human Raji cells assessed as cell viability at 10^-7 M. In kind it is cell-based. The conditions noted are these: read-out: Activity.
As to `CC(=O)Nc1ccc(O)cc1CCCC[C@@H]1C[C@@H]2C[C@@]3(O[C@H](CCC3(C)C)CC(=O)O[C@@H](CO)CC(=O)O2)O1`, the viability at 0.1 µM worked out at 60%.
